# Laboratory results from ChEMBL document CHEMBL4513216, “Probing the Open Global Health Chemical Diversity Library for Multistage-Active Starting Points for Next-Generation Antimalarials” (ACS Infect Dis, 2020).
# Assay: Toxicity liver stage against HepG2, at 10uM
# Type: cell-based
# Set-up: test concentration 10 uM, cell line HepG2-A16-CD81EGFP
# Conditions: human, HepG2-A16-CD81EGFP cells; read-out: INHIBITION
# Procedure, shortened: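 Uninfected HepG2-A16-CD81EGFP cells, 3 × 10^3 per well, 1536-well, plated on prespotted compound at 10 μM final, parasite-free screening media added to match infected plates; puromycin 10 μM positive, DMSO 0.5% negative; run in parallel with 48 h PbLuc assay at 37 °C, 5% CO2; viability by CellTiter-Glo luminescence, normalized to controls.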
row,SMILES,cytotoxicity at 10 µM [%]
1,CC(C)(C)c1noc(CNc2ccccc2N2CCC(O)CC2)n1,0.965
2,CC(C)n1[nH]c(=O)c2c1NC(=O)CC2c1cccnc1 (configuration not stated),-6.15
3,CC(C)c1cc(NCc2csc(C(C)C)n2)nc(N)n1,19.8
4,Cc1ncc(S(=O)(=O)N(CC(C)C)c2cccc(O)c2)s1,-41.2
5,CC(C)c1n[nH]c(C2CN(C(=O)c3cc(C(N)=O)cs3)CCO2)n1 (configuration not stated),1.17
6,COc1ccccc1-n1nc(-c2ccco2)n(CC(N)=O)c1=O,0.5
7,CCCOC(=O)N1CCCC(c2nnc(CN3CCOCC3)n2C)C1 (configuration not stated),2.19
8,Cn1cc(C2CCCN2CCc2nc3ccccc3c(=O)[nH]2)cn1 (configuration not stated),-12.9
9,CCn1cc(CNC(=O)CC(C)C)cn1,4.18
10,Cc1nn(C)c(C)c1C1CCCN1C(=O)c1ccc(N(C)C)nc1 (configuration not stated),-7.19
11,O=c1cc(CN2CCCC2)nc2n1CCCN(Cc1ccco1)C2,4.01
12,Cc1cc(C)c2cc(C(=O)N3CCNC(=O)C3)[nH]c2c1,-13.1
13,Cc1ccc(O)c(C(=O)N2CCOCC2c2c(C)n[nH]c2C)c1 (configuration not stated),-10.8
14,CC(NC(=O)NCc1ccccc1)(C(=O)O)c1ccco1 (configuration not stated),-3.37
15,c1ccc(COCCN2CCc3[nH]cnc3C2c2ccoc2)cc1 (configuration not stated),6.62
16,Cc1nc(C(C)NC(=O)COc2ccc(F)cc2)n[nH]1 (configuration not stated),6.39
17,COCCN1CCC(CN(CC2CCCO2)C(=O)COC)CC1 (configuration not stated),-21.1
18,Cc1cc(CNc2cc(Cl)ccc2C)no1,-7.01
19,Cc1occc1C(=O)N1C[C@@H]2CCCO[C@@H]2[C@H](NC(=O)CC2CC2)C1,-102
20,Cn1ncc2c(N3CCN(C(N)=O)CC3)nc(C3CCCC3)nc21,18.2
21,Cn1cccc1C(=O)N1CCO[C@@H]2CN(Cc3ccco3)C[C@@H]2C1,-97.3

row,SMILES,cytotoxicity at 10 µM [%]
1,O=C(NCCOc1ccccc1)c1ccc2c(c1)C(=O)NC2=O,4.98
2,O=C(CS(=O)(=O)c1ccccc1Cl)NC1CCCCNC1=O (configuration not stated),-13.2
3,COc1c(Cl)cccc1NCc1csc(C)n1,-10.1
4,CCn1c(C)nc2cc(NC(=O)C3CN(C(C)=O)C3)ccc21,3.46
5,CCCC1COCCN1Cc1ccc(C(=O)O)cc1 (configuration not stated),-139
6,CCN(CC)Cc1ccc(C(=O)NC2CCc3cc(Br)ccc32)o1 (configuration not stated),-3.3
7,CCc1[nH]c2c(CNC(=O)C3CCCN(C)C3)cc(C)cc2c1C (configuration not stated),-15.6
8,O=C(Nc1ccc(N2CCCC2)nc1)N1CCc2ccccc2C1,-10.2
9,CN1CCN(C(=O)[C@H]2C[C@@H]3CN(c4ncc(F)cn4)C[C@@H]3N2C)CC1,-136
10,COc1cccc(CNC2CCSC2)c1OC (configuration not stated),2.25
11,O=S(=O)(c1ccccc1F)N1CCC(Oc2cccnn2)CC1,0.388
12,N#CCCCS(=O)(=O)NC1(c2ccc(F)cc2)CC1,2.9
13,COc1cccc(-n2c(C)cc(C(=O)O)c2C)c1,-8.65
14,CC(C)c1ccc(C2(C(=O)NCCS(N)(=O)=O)CCC2)cc1,-2
15,COc1ccc(N2CCN(C(=O)c3cc(=O)c(OC)c[nH]3)CC2)cc1,-0.244
16,Cc1oc(-c2cccc(F)c2)nc1CN1CCOCS1(=O)=O,2.74
17,Cc1cc(C2CCCN(C(=O)c3cnccn3)C2)ccn1 (configuration not stated),0.204
18,Cn1cc(CN2CCn3cc(Cn4cccn4)nc3C2)cn1,4.49
19,CSCC(=O)N1CCCC(n2ccnc2C(C)C)C1 (configuration not stated),-18.2
20,CCCc1ccc(CN2CCN(C(=O)C(C)C)[C@@H]3CS(=O)(=O)C[C@@H]32)o1,5.39
21,Cc1nc(C)c(C(=O)Nc2cccc(CN3CCC(CO)CC3)c2)o1,-154

row,SMILES,cytotoxicity at 10 µM [%]
1,Cc1[nH]nc2ncc(C(=O)N3CCN(CC(C)(C)O)CC3)cc12,-0.0414
2,Cc1c(Cl)cccc1NC(=O)Cn1cc(C(=O)O)ccc1=O,-5.21
3,N#Cc1nc(COc2ccc3c(c2)OCO3)oc1N1CCCC1,-42.7
4,Clc1ccc(-c2cnc(CNC3CCc4ncnn4C3)o2)cc1 (configuration not stated),-4.36
5,CCc1nnc(Nc2cc(C)nc(C3CCN(c4cnccn4)C3)n2)s1 (configuration not stated),4.24
6,CCSC(C)C(=O)N1CCC(c2nn(C)c(=O)n2-c2ccccc2)CC1 (configuration not stated),0.299
7,CCN1CCC(CC(=O)N(C)C(C)c2cncs2)CC1 (configuration not stated),6.05
8,COc1ccc(CC(=O)N2CCc3nc(C(=O)N(C)C)sc3CC2)cc1,15.8
9,COc1cccc2c1OCC(CNC(=O)CN(C)C1CCCC1)C2 (configuration not stated),-147
10,CC(=O)Nc1ccc(CNCC(O)c2ccc(C)cc2)cc1 (configuration not stated),-0.684
11,CNC(=O)CN(C(=O)c1ccc(SC)o1)c1cccc(F)c1,10.3
12,COc1ccc(N(C)Cc2nc3c(cnn3C)c(=O)[nH]2)cc1OC,-10.7
13,CC(CO)NC(=O)Nc1ccc(CC#N)cc1 (configuration not stated),-3.39
14,CCN(Cc1ccc2c(c1)OCO2)S(=O)(=O)N(C)C,-2.97
15,COCC(=O)Nc1nn(Cc2ccc(F)cc2)cc1Cl,7.19
16,CCOCc1cnc2n1CCN(C(=O)Cc1cccs1)C2C (configuration not stated),8.04
17,CCN(Cc1cnn(C)c1)S(=O)(=O)N1CCCC1c1ccco1 (configuration not stated),-3.55
18,CN(C)C(=O)C1(c2cnccn2)CCCN1C(=O)Cc1ccccc1 (configuration not stated),0.225
19,Cc1nn(C)c(C)c1CCC(=O)N1CCCOC(Cn2cccn2)C1 (configuration not stated),-2.86
20,COc1ncccc1CNC(=O)c1c(C)oc(C)c1C,-14.5
21,COc1ccc(C(C)N2CCC(C(=O)N(C)C)CC2)cc1Cl (configuration not stated),-52.5

row,SMILES,cytotoxicity at 10 µM [%]
1,Cc1n[nH]c(C)c1CNC(=O)NC1CCCN(c2ccccc2F)C1 (configuration not stated),-2.57
2,Oc1cc(C2CCCCN2CC2CC2)nc(-c2ccncc2)n1 (configuration not stated),9.77
3,COCCN1CC2(CCCN(C(=O)NCc3ccccc3)C2)CCC1=O (configuration not stated),-9.31
4,CCN(CC)C(=O)CSc1ncc[nH]1,-9.94
5,O=C(Cn1cccn1)N1CCC(c2nnc(C(F)(F)F)o2)CC1,-10.8
6,Cc1cn2nc(N3CCN(Cc4nc(C(C)C)no4)CC3)sc2n1,-7.27
7,Cc1nn(CCC#N)c(C)c1[C@@H]1C=C[C@@H](NCc2cccc(Cl)c2)C1,-1.45
8,CCOc1ccc(NC(=O)c2cc3c([nH]c2=O)CCC3)cc1,6.5
9,COCCn1ccnc1C1CCCN(C(=O)c2ccncc2F)C1 (configuration not stated),0.0773
10,NC(=O)c1ccc(-n2ccnc2-c2cccc(O)c2)cc1N1CCCC1,15.8
11,O=C(c1cccnc1)N1CCC2(CC1)CCN(Cc1ccccn1)C2=O,2.78
12,CCNc1ncc(C(=O)NCc2csc(C)n2)cn1,12.5
13,Cc1ccc(C2(O)CCN(C(=O)c3sccc3S(N)(=O)=O)CC2)nc1,-3.3
14,CN(C)C(=O)N1CCC(C(=O)N2CCOC(CC3CCCCC3)C2)CC1 (configuration not stated),21.3
15,Cc1ncccc1C(=O)N1CCC2(CCc3ccccc3C(=O)N2)C1 (configuration not stated),4.28
16,CCS(=O)(=O)N1CCCC2(CCCN2Cc2cccc(Cl)c2)C1 (configuration not stated),-143
17,Cc1nc(C)c(CN(C)C2CCN(C(=O)OC(C)(C)C)CC2)s1,3.51
18,CN1CC(=O)N(C2CCC2)Cc2c(NC3CCNCC3)ncnc21,8.77
19,CCn1cc(S(=O)(=O)NCc2ccnc(-n3ccnc3)c2)cn1,-1.78
